Here are results for 25 compounds from ChEMBL document CHEMBL4052674, “Discovery of novel quinazoline-2,4(1H,3H)-dione derivatives as potent PARP-2 selective inhibitors” (Bioorg Med Chem, 2017).

Molecules are shown by their SMILES. pIC50: −log10 of the molar value.

Assay [1] concerns the target Poly [ADP-ribose] polymerase 1 (Homo sapiens, UniProt P09874). As to the kind of experiment: Inhibition of recombinant human PARP-1 expressed in Escherichia coli BL21 (DE3) using sheared DNA as substrate in presence of biotinylated NAD after 1 hr by ELISA. (An ELISA detects its analyte on a solid surface through an enzyme-linked reagent.)
Assay [2] has as its target Poly [ADP-ribose] polymerase 2 (Homo sapiens, UniProt Q9UGN5). As to the kind of experiment: Inhibition of recombinant human PARP-2 expressed in Escherichia coli BL21 (DE3) using sheared DNA as substrate in presence of biotinylated NAD after 1 hr by ELISA.
The species named for a further assay is Homo sapiens. The experiment in a line: Selectivity index, ratio of IC50 for recombinant human PARP-1 expressed in Escherichia coli BL21 (DE3) to IC50 for recombinant human PARP-2 expressed in Escherichia coli BL21 (DE3). A digest of the protocol: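 Human recombinant PARP-1 and PARP-2, expressed from plasmid and purified, were tested for inhibition of enzyme activity by ELISA and by chemical quantitation of NAD⁺. IC50 for each isoform was averaged from two or three independent experiments. The selectivity value is the ratio of the PARP-1 IC50 to the PARP-2 IC50.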

Poly [ADP-ribose] polymerase 1, sequence (P09874 whole entry): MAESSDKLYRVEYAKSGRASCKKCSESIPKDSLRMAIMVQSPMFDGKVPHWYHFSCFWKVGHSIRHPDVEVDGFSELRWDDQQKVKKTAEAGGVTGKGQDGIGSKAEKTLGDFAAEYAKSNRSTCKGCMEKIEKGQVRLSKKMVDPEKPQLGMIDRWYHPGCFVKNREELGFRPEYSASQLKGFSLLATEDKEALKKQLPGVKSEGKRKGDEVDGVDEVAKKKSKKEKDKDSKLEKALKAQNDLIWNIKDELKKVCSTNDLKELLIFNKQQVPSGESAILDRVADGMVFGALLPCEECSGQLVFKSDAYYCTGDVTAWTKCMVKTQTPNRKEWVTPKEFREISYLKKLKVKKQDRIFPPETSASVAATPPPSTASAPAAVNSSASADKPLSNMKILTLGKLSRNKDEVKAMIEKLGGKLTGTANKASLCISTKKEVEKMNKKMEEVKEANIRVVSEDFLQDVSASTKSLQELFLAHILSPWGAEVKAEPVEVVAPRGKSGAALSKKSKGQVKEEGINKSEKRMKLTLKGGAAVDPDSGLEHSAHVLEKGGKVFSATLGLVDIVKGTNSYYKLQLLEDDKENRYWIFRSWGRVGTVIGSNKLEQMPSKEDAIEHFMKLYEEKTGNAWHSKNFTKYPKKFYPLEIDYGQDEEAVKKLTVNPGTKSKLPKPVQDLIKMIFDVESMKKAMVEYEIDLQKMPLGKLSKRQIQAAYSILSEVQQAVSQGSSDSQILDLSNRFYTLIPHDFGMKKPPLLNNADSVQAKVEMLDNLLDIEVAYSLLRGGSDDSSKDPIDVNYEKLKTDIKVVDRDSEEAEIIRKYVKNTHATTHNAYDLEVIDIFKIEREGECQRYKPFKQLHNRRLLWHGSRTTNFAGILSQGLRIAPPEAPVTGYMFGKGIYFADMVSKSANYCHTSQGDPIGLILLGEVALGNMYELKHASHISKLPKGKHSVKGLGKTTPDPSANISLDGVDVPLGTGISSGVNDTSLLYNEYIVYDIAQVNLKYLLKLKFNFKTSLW
Poly [ADP-ribose] polymerase 2, sequence (Q9UGN5 whole entry, canonical isoform): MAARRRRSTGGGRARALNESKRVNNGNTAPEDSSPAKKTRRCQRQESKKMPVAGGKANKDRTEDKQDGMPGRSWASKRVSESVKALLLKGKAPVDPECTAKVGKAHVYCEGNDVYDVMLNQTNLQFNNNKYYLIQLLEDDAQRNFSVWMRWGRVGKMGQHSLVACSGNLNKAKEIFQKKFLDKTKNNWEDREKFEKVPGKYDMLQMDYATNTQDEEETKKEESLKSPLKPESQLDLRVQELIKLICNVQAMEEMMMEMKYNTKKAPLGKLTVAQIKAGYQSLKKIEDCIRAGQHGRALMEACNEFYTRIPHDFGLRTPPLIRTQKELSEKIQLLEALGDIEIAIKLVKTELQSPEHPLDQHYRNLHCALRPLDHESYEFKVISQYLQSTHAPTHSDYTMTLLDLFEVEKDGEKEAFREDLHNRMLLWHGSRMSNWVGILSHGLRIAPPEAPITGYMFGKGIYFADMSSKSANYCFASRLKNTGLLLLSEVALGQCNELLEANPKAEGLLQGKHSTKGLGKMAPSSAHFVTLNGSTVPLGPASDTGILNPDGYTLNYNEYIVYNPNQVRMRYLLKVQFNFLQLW

The pIC50 is the IC50 on a negative log10 scale, so that one unit is a factor of ten. For the compound `O=C(Nc1cc(Cn2c(=O)[nH]c(=O)c3ccccc32)cnc1F)[C@H]1CCN(Cc2ccccc2)C1`, the pIC50 was 7.88 in assay [1] and 8.27 in assay [2]. Moreover, in the assay listed under Homo sapiens, the Ratio IC50 was 2.5.

Regarding `O=C(Nc1cc(Cn2c(=O)[nH]c(=O)c3ccccc32)cnc1F)[C@H]1CCN(CC(F)(F)F)C1`, the negative-log IC50 (pIC50) in assay [1] is 6.33; in assay [2] it was 7.94. In addition, the Ratio IC50 in the assay filed under Homo sapiens turned out to be 40.6.

For `CC(C)(C)OC(=O)N1CC[C@H](C(=O)Nc2cncc(Cn3c(=O)[nH]c(=O)c4ccccc43)c2)C1`, the pIC50 in assay [1] and in assay [2] was less than 7.00 each time.

Turning to `O=C(Nc1cc(Cn2c(=O)[nH]c(=O)c3ccccc32)cnc1F)[C@H]1CCN(C2CCC(F)(F)CC2)C1`, the negative logarithm of the IC50 (pIC50) in assay [1] is 7.09; in assay [2] it was 7.92. Further, the Ratio IC50 in the assay filed under Homo sapiens is 6.8.

In the case of `O=C(Nc1cc(Cn2c(=O)[nH]c(=O)c3ccccc32)cnc1F)[C@H]1CCN(CCC(F)(F)F)C1`, the pIC50 in assay [1] is 8.51; in assay [2], 8.54. Besides, in the assay filed under Homo sapiens, the Ratio IC50 amounted to 1.

With `CC(C)(C)OC(=O)N1CC[C@H](C(=O)Nc2cc(Cn3c(=O)[nH]c(=O)c4ccccc43)cnc2Cl)C1`, the pIC50 was 6.63 in assay [1] and 7.91 in assay [2]. The Ratio IC50 in the assay listed under Homo sapiens came to 19.

As to `O=C(Nc1cc(Cn2c(=O)[nH]c(=O)c3ccccc32)cnc1Br)[C@H]1CCNC1`, the negative logarithm of the IC50 (pIC50) in assay [1] and in assay [2] was less than 7.00 in each case.

On to `O=C(Nc1cc(Cn2c(=O)[nH]c(=O)c3ccccc32)cnc1F)[C@H]1CCNC1`, for which the pIC50 is 7.86 in assay [1] and 7.10 in assay [2]. Also, in the assay listed under Homo sapiens, the Ratio IC50 came out at 0.18.

In the case of `O=C(Nc1cncc(Cn2c(=O)[nH]c(=O)c3ccccc32)c1)[C@H]1CCNC1`, the pIC50 in assay [1] was 8.00; in assay [2], 6.66. For the same compound, the Ratio IC50 in the assay listed under Homo sapiens was found to be 0.04.

For `O=C(Nc1cc(Cn2c(=O)[nH]c(=O)c3ccccc32)ccc1Cl)[C@H]1CCNC1`, the pIC50 in assay [1] and in assay [2] was less than 7.00 in each case.

With `O=C(Nc1cc(Cn2c(=O)[nH]c(=O)c3ccccc32)cnc1F)[C@H]1CCN(C(=O)C2CC2)C1`, the pIC50 is 7.27 in assay [1] and 8.35 in assay [2]. In the assay filed under Homo sapiens, the Ratio IC50 was found to be 12.

Regarding `O=C(Nc1cc(Cn2c(=O)[nH]c(=O)c3ccccc32)cnc1F)[C@H]1CCN(c2ccccc2)C1`, the pIC50 in assay [1] was 7.03; in assay [2], 8.39. In addition, the Ratio IC50 in the assay filed under Homo sapiens was found to be 22.8.

Consider `CC(C)(C)OC(=O)N1CC[C@H](C(=O)Nc2cc(Cn3c(=O)[nH]c(=O)c4ccccc43)cnc2F)C1`, for which the figures for the pIC50 in assay [1] and in assay [2] were 7.40 and 8.07, respectively. Further, in the assay filed under Homo sapiens, the Ratio IC50 worked out at 4.6.

Regarding `O=C(Nc1cc(Cn2c(=O)[nH]c(=O)c3ccccc32)ccc1[N+](=O)[O-])[C@H]1CCNC1`, the negative-log IC50 (pIC50) in assay [1] and in assay [2] was less than 7.00 each time.

As to `O=C(Nc1cc(Cn2c(=O)[nH]c(=O)c3ccccc32)cnc1F)[C@H]1CCN(CCC2CC2)C1`, the negative logarithm of the IC50 (pIC50) is 8.85 in assay [1] and 9.00 in assay [2]. In addition, the Ratio IC50 in the assay filed under Homo sapiens came to 1.8.

For `CC(C)(C)OC(=O)N1CC[C@H](C(=O)Nc2cc(Cn3c(=O)[nH]c(=O)c4ccccc43)cnc2Br)C1`, the negative logarithm of the IC50 (pIC50) in assay [1] and in assay [2] was less than 7.00 each time.

As for `CC(C)(C)OC(=O)N1CC[C@H](C(=O)Nc2cc(Cn3c(=O)[nH]c(=O)c4ccccc43)ccc2O)C1`, the pIC50 in assay [1] and in assay [2] was less than 7.00 each time.

Turning to `O=C(Nc1cc(Cn2c(=O)[nH]c(=O)c3ccccc32)cnc1Cl)[C@H]1CCNC1`, the pIC50 in assay [1] was 6.76; in assay [2], 7.40. For the same compound, the Ratio IC50 in the assay listed under Homo sapiens amounted to 4.4.

As for `O=C(Nc1cc(Cn2c(=O)[nH]c(=O)c3ccccc32)ccc1Br)[C@H]1CCNC1`, the pIC50 in assay [1] and in assay [2] was less than 7.00 throughout.

In the case of `CC(C)(C)OC(=O)N1CC[C@H](C(=O)Nc2cc(Cn3c(=O)[nH]c(=O)c4ccccc43)ccc2Cl)C1`, the negative-log IC50 (pIC50) in assay [1] was 8.21; in assay [2], 8.04. In addition, the Ratio IC50 in the assay listed under Homo sapiens was determined as 0.7.

For the compound `CC(C)(C)OC(=O)N1CC[C@H](C(=O)Nc2cc(Cn3c(=O)[nH]c(=O)c4ccccc43)ccc2[N+](=O)[O-])C1`, the pIC50 in assay [1] and in assay [2] was less than 7.00 in each case.

For `O=C(Nc1cc(Cn2c(=O)[nH]c(=O)c3ccccc32)cnc1F)[C@H]1CCN(CC2CC2)C1`, the negative-log IC50 (pIC50) is 8.24 in assay [1] and 8.44 in assay [2]. In addition, the Ratio IC50 in the assay listed under Homo sapiens amounted to 1.6.

Regarding `O=C(Nc1cc(Cn2c(=O)[nH]c(=O)c3ccccc32)cnc1F)[C@H]1CCN(Cc2ccncc2)C1`, the results for the negative-log IC50 (pIC50) in assay [1] and in assay [2] were 7.21 and 8.24, respectively. In the assay listed under Homo sapiens, the Ratio IC50 worked out at 10.7.

On to `CC(C)(C)OC(=O)N1CC[C@H](C(=O)Nc2cc(Cn3c(=O)[nH]c(=O)c4ccccc43)ccc2N)C1`, for which the pIC50 in assay [1] and in assay [2] was less than 7.00 each time.

Turning to `CC(C)(C)OC(=O)N1CC[C@H](C(=O)Nc2cc(Cn3c(=O)[nH]c(=O)c4ccccc43)ccc2Br)C1`, the results for the pIC50 in assay [1] and in assay [2] were 6.46 and 7.17, respectively. In addition, the Ratio IC50 in the assay listed under Homo sapiens was 5.1.
